Experiments:
Cannabinoid receptor 2 [1] = biological target: T1, Cannabinoid receptor 2 (Homo sapiens, UniProt P34972); test: Agonist activity at human CB2 receptor expressed in CHOK1 cells assessed as inhibition of forskolin-induced cAMP production treated 15 mins before forskolin challenge measured after 1 hr by HTRF assay; type: functional, cell-based, CHO-K1
How it was run: (§1)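 CHO-K1 cells (1000 per well) expressing human or rat CB1 or CB2 were preincubated with compound for 15 min at room temperature. Forskolin was then added at its EC70 for 30 min at room temperature. cAMP was detected by HTRF (d2-cAMP plus anti-cAMP cryptate) after a final 1 h incubation at room temperature. Values are reported as IC50 with % Emax.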

Cannabinoid receptor 2 [2] = biological target: T1, Cannabinoid receptor 2; test: Agonist activity at human CB2 receptor expressed in CHOK1 cells assessed as inhibition of forskolin-induced cAMP production treated 15 mins before forskolin challenge measured after 1 hr by HTRF assay relative to control; type: functional, cell-based; conditions: CHO-K1
How it was run: (§2)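 CHO-K1 cells (1000 per well) expressing human or rat CB1 or CB2 were preincubated with compound at room temperature for 15 min. Forskolin at EC70 was then added for a further 30 min at room temperature. cAMP was read by HTRF (d2-cAMP plus anti-cAMP-cryptate, final 1 h at room temperature). IC50 and % Emax were reported.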

Cannabinoid receptor 1 [3] = biological target: T2, Cannabinoid receptor 1 (Homo sapiens, UniProt P21554); test: Agonist activity at human CB1 receptor expressed in CHOK1 cells assessed as inhibition of forskolin-induced cAMP production treated 15 mins before forskolin challenge measured after 1 hr by HTRF assay relative to control; type: functional, cell-based; conditions: CHO-K1; how it was run: as §2
T2 sequence (P21554 whole entry): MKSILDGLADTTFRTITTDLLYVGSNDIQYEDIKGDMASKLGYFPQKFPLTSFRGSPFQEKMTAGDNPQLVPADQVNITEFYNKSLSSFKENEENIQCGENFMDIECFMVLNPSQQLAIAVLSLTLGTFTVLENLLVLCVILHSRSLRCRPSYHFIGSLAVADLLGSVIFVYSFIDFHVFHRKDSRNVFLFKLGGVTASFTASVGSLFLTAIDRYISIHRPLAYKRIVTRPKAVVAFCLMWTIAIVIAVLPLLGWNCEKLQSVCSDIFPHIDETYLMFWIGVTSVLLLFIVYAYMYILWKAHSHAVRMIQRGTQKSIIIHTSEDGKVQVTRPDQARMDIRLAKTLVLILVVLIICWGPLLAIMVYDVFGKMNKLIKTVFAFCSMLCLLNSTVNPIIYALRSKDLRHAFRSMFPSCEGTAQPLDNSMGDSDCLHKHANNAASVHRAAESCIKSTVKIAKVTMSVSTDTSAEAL

Cannabinoid receptor 1 [4] = biological target: T2, Cannabinoid receptor 1; test: Agonist activity at human CB1 receptor expressed in CHOK1 cells assessed as inhibition of forskolin-induced cAMP production treated 15 mins before forskolin challenge measured after 1 hr by HTRF assay; type: functional, cell-based, CHO-K1; how it was run: as §1
Plasma = test: Drug level in rat complete Freund's adjuvant-induced inflammation model plasma at 30 mg/kg, sc; type: ADME, organism-based; set-up: dose 30 mg/kg, route subcutaneous; conditions: in vivo, read-out: Drug uptake
How it was run: (§3)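 In the rat CFA hyperalgesia experiments, after 30 mpk subcutaneous dosing, compound levels (nM) were measured in plasma, brain homogenate and cerebrospinal fluid.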

Brain = test: Drug level in rat complete Freund's adjuvant-induced inflammation model brain at 30 mg/kg, sc; type: ADME, organism-based; set-up: dose 30 mg/kg, route subcutaneous; conditions: in vivo, read-out: Drug uptake; how it was run: as §3
Rattus norvegicus [5] = test: Antiinflammatory activity in rat assessed as inhibition of complete Freund's adjuvant-induced paw withdrawal threshold at 30 mg/kg, sc after 60 mins (reference value: 4.8%); type: functional; conditions: 1 h, route subcutaneous
How it was run: (§4)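 Rat complete Freund's adjuvant hyperalgesia model. Compound was given subcutaneously at 10, 30 or 100 mpk. Paw withdrawal threshold was read at the 60 min timepoint and expressed as % reversal.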

Rattus norvegicus [6] = test: Antiinflammatory activity in rat assessed as inhibition of complete Freund's adjuvant-induced paw withdrawal threshold at 10 mg/kg, sc after 60 mins (reference value: 4.8%); type: functional; conditions: 1 h, route subcutaneous; how it was run: as §4
Cannabinoid receptor 1 [7] = biological target: Cannabinoid receptor 1 (Rattus norvegicus, UniProt P20272); test: Agonist activity at rat CB1 receptor expressed in CHOK1 cells assessed as inhibition of forskolin-induced cAMP production treated 15 mins before forskolin challenge measured after 1 hr by HTRF assay; type: functional, cell-based, CHO-K1; how it was run: as §1
Cannabinoid receptor 1 (Rattus norvegicus, UniProt P20272), sequence (P20272 whole entry): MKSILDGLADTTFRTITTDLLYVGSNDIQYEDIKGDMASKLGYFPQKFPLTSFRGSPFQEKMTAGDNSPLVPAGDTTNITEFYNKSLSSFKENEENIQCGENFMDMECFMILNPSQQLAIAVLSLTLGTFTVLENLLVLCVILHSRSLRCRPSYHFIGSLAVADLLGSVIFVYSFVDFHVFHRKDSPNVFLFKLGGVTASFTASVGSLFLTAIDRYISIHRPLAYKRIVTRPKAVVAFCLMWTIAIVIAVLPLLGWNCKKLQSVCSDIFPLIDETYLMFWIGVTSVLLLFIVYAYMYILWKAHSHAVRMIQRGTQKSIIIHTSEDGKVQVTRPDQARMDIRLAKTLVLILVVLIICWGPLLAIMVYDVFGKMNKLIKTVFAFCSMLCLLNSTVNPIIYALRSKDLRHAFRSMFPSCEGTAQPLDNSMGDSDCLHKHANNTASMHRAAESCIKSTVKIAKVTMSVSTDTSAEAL

Rattus norvegicus [8] = test: Antiinflammatory activity in rat assessed as inhibition of complete Freund's adjuvant-induced paw withdrawal threshold at 100 mg/kg, sc after 60 mins (reference value: 4.8%); type: functional; conditions: 1 h, route subcutaneous; how it was run: as §4
Cannabinoid receptor 2 [9] = biological target: T3, Cannabinoid receptor 2 (Rattus norvegicus, UniProt Q9QZN9); test: Agonist activity at rat CB2 receptor expressed in CHOK1 cells assessed as inhibition of forskolin-induced cAMP production treated 15 mins before forskolin challenge measured after 1 hr by HTRF assay; type: functional, cell-based, CHO-K1; how it was run: as §1
T3 sequence (Q9QZN9 whole entry): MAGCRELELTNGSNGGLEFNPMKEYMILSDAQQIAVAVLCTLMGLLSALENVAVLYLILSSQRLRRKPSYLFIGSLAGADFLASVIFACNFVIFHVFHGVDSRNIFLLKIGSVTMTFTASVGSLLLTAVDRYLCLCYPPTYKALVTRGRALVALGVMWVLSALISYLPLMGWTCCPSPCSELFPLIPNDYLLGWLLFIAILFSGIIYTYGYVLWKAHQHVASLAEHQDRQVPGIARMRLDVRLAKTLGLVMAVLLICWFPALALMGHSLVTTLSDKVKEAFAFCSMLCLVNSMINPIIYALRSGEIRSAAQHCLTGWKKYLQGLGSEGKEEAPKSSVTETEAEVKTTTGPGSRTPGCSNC

Cerebrospinal fluid = test: Drug level in rat complete Freund's adjuvant-induced inflammation model cerebrospinal fluid at 30 mg/kg, sc; type: ADME, organism-based; set-up: dose 30 mg/kg, route subcutaneous; conditions: in vivo, read-out: Drug uptake; how it was run: as §3
[10] = biological target: Cannabinoid receptor 1 (Rattus norvegicus) (UniProt P20272); test: Agonist activity at rat CB1 receptor expressed in CHOK1 cells assessed as inhibition of forskolin-induced cAMP production treated 15 mins before forskolin challenge measured after 1 hr by HTRF assay relative to control; type: functional, cell-based; conditions: CHO-K1; how it was run: as §2
Cannabinoid receptor 1 (Rattus norvegicus), sequence (P20272 whole entry): as the sequence (P20272 whole entry) above

[11] = biological target: T4, Cannabinoid receptor 2 (Rattus norvegicus) (UniProt Q9QZN9); test: Agonist activity at rat CB2 receptor expressed in CHOK1 cells assessed as inhibition of forskolin-induced cAMP production treated 15 mins before forskolin challenge measured after 1 hr by HTRF assay relative to control; type: functional, cell-based; conditions: CHO-K1; how it was run: as §2
T4 sequence (whole entry): T3 sequence (Q9QZN9 whole entry)

Rattus norvegicus [12] = test: Antiinflammatory activity in sc dosed rat assessed as inhibition of complete Freund's adjuvant-induced paw withdrawal threshold after 60 mins; type: functional, organism-based; how it was run: as §4
Rattus norvegicus [13] = species on record: Rattus norvegicus
[14] = Distribution coefficient, log P of the compound; type: physicochemical; conditions: octanol/water
[15] = Fraction unbound in rat plasma; type: ADME, cell-free
Homo sapiens = species on record: Homo sapiens; test: Selectivity ratio of IC50 for human CB1 receptor to IC50 for human CB2 receptor
[16] = Half life in rat at 2 mg/kg, iv; type: ADME, organism-based; set-up: dose 2 mg/kg, route intravenous; conditions: in vivo
[17] = Clearance in rat at 2 mg/kg, iv; type: ADME, organism-based; set-up: dose 2 mg/kg, route intravenous; conditions: in vivo
Rattus norvegicus [18] = species on record: Rattus norvegicus; test: animal or person; conditions: sc, 1 h, read-out: INH

T1 sequence (P34972 whole entry): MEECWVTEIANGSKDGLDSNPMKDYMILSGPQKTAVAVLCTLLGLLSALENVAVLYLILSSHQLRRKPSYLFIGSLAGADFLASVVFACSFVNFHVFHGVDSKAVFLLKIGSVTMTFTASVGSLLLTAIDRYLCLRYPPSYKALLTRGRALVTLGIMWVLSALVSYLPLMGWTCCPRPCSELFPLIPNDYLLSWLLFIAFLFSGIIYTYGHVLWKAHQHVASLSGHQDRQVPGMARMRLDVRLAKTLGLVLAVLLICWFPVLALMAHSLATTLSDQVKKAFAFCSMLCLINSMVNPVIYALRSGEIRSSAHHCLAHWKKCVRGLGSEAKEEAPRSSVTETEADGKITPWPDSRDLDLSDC

| SMILES | IC50 (Cannabinoid receptor 2 [1]) | Emax (Cannabinoid receptor 2 [2]) | Emax (Cannabinoid receptor 1 [3]) | IC50 (Cannabinoid receptor 1 [4]) | other results |
| --- | --- | --- | --- | --- | --- |
| O=C(c1ccccc1)N1CC[C@](O)(c2ccccc2)[C@H]2CCCC[C@@H]21 | 45 nM | 99% | 14% | > 17000 nM | – |
| O=C(c1ccc(Cl)cc1)N1CC[C@](O)(c2ccccc2)[C@H]2CCCC[C@@H]21 | 24 nM | 90% | 72% | 963 nM | – |
| O=C(c1ccc2ccccc2n1)N1CC[C@](O)(c2ccccc2)[C@H]2CCCC[C@@H]21 | 41 nM | 98% | 84% | 2020 nM | – |
| O=C(c1cccc2[nH]ccc12)N1CC[C@](O)(c2ccccc2)[C@H]2CCCC[C@@H]21 | 22 nM | 94% | 31% | > 17000 nM | – |
| CN1CCC(C(=O)N2CC[C@](O)(c3ccccc3)[C@H]3CCCC[C@@H]32)C1 (stereo partly specified) | > 17000 nM | 34% | 34% | > 17000 nM | – |
| O=C(c1ccccc1)N1CC[C@](O)(c2ccccc2)[C@H]2CCCC[C@H]21 | 4.2 nM | 100% | 76% | 4540 nM | – |
| O=C(c1ccc(Cl)cc1)N1CC[C@](O)(c2ccccc2)[C@H]2CCCC[C@H]21 | 0.14 nM | 90% | 79% | 312 nM | – |
| O=C(c1ccc2ccccc2n1)N1CC[C@](O)(c2ccccc2)[C@H]2CCCC[C@H]21 | 0.82 nM | 98% | 98% | 188 nM | – |
| O=C(c1cccc2[nH]ccc12)N1CC[C@](O)(c2ccccc2)[C@H]2CCCC[C@H]21 | 0.62 nM | 100% | 64% | > 17000 nM | – |
| O=C(c1cc(-c2ccccc2F)[nH]n1)N1CC[C@](O)(c2ccccc2)[C@H]2CCCC[C@H]21 | 21 nM | 99% | 46% | > 17000 nM | – |
| CN1CCC(C(=O)N2CC[C@](O)(c3ccccc3)[C@H]3CCCC[C@H]32)C1 (stereo partly specified) | 5.9 nM | 102% | 6% | > 17000 nM | – |
| Cc1ccc(C(=O)N2CC[C@@](O)(c3ccccc3)[C@@H]3CCCC[C@@H]32)cn1 [listing 1 of 2 here] | 7.3 nM | – | – | 5020 nM | concentration (Plasma): 4.2 µM; concentration (Brain): 3.2 µM; inhibition in vivo at 30 mg/kg (Rattus norvegicus [5]): 53.6%; inhibition in vivo at 10 mg/kg (Rattus norvegicus [6]): 28.2%; IC50 (Cannabinoid receptor 1 [7]): 1890 nM; inhibition in vivo at 100 mg/kg (Rattus norvegicus [8]): 76.4%; IC50 (Cannabinoid receptor 2 [9]): 6.3 nM; concentration (Cerebrospinal fluid): 0.223 µM |
| Cc1ccc(C(=O)N2CC[C@@](O)(c3ccccc3)[C@@H]3CCCC[C@@H]32)cn1 [listing 2 of 2 here] | – | 103% | 78% | – | Emax [10]: 94%; Emax [11]: 119%; inhibition (Rattus norvegicus [12]): Dose-dependent effect; Papp (Rattus norvegicus [13]): 36 ×10⁻⁶ cm/s |
| CN1CCOCC1C(=O)N1CC[C@@](O)(c2ccccc2)[C@@H]2CCCC[C@@H]21 (mixture of isomers) | 30 nM | 100% | – | > 17000 nM | logP [14]: 2.28; fraction unbound [15]: 0.34 |
| O=C(C1CN(CC(F)(F)F)CCO1)N1CC[C@@](O)(c2ccccc2)[C@@H]2CCCC[C@@H]21 (mixture of isomers) | 30 nM | 99% | 96% | 4040 nM | – |
| O=C(c1cnc2ccccc2c1)N1CC[C@@](O)(c2ccccc2)[C@@H]2CCCC[C@@H]21 (racemic) | 3.38 nM | 96% | 69% | 1530 nM | Ratio IC50 (Homo sapiens): 452 |
| O=C(c1ccc2ncccc2c1)N1CC[C@@](O)(c2ccccc2)[C@@H]2CCCC[C@@H]21 (racemic) | 0.53 nM | 87% | 95% | 261 nM | Ratio IC50 (Homo sapiens): 492 |
| O=C(c1ccc2cnccc2n1)N1CC[C@@](O)(c2ccccc2)[C@@H]2CCCC[C@@H]21 (racemic) | 5.5 nM | 99% | 69% | 3440 nM | Ratio IC50 (Homo sapiens): 626 |
| O=C(c1ccc2[nH]ccc2c1)N1CC[C@@](O)(c2ccccc2)[C@@H]2CCCC[C@@H]21 (racemic) | 1.4 nM | 104% | 91% | 1000 nM | Ratio IC50 (Homo sapiens): 716 |
| O=C(c1cccc2[nH]cnc12)N1CC[C@@](O)(c2ccccc2)[C@@H]2CCCC[C@@H]21 (racemic) | 35 nM | 101% | 53% | > 17000 nM | Ratio IC50 (Homo sapiens): > 486 |
| O=C(c1cccc2[nH]ncc12)N1CC[C@@](O)(c2ccccc2)[C@@H]2CCCC[C@@H]21 (racemic) | 4 nM | 102% | 15% | > 17000 nM | half-life [16]: 25.8 min; clearance [17]: 70 mL/min/kg; fraction unbound [15]: 0.048; Ratio IC50 (Homo sapiens): > 4000 |
| Cc1ccc(C(=O)N2CC[C@@](O)(c3ccccc3)[C@@H]3CCCC[C@@H]32)cn1 (racemic) | 14 nM | – | – | > 17000 nM | logP [14]: 2.26; fraction unbound [15]: 0.15 |
| O=C(c1cnco1)N1CC[C@@](O)(c2ccccc2)[C@@H]2CCCC[C@@H]21 (racemic) | 156 nM | 98% | 50% | 3440 nM | – |
| COc1ccc2cc([C@H](C)C(=O)O)ccc2c1 [NAPROXEN] | – | – | – | – | inhibition in vivo at 20 mg/kg (Rattus norvegicus [18]): 23.9% |

From ChEMBL document CHEMBL1765069, “Decahydroquinoline amides as highly selective CB2 agonists: role of selectivity on in vivo efficacy in a rodent model of analgesia” (Bioorg Med Chem Lett, 2011)
